An excerpt weighted towards active compounds, which were near 2.4% of everything screened.
GASC-1 inh: inhibitors of GASC-1 histone demethylase, primary screen, biochemical, fluorescence, DELFIA europium. inhibition, % at 2.35 µM. GST-JMJD2C(1-420) H3K9me3 demethylation. AID 2099, 2009. 330,000 tested, 0.069% active;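 active = more than half of a compound's replicate wells show inhibition beyond 50%, single wells judged on their own value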;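 note: signal counts dimethyl H3K9 product captured on neutravidin plate; 0% = median of DMSO wells and 100% = 0.3 times that DMSO median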
HTRA1 inhibitor: HTRA1 serine protease inhibitors, primary screen, biochemical, fluorescence polarization, HTS. recombinant HTRA1, FP-rhodamine activity-based probe. Q92743. 340,000 tested, 0.5% active. AID 504803, 2011. inhibition, % at 5.96 µM; in the data active = inhibition above about 36%;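 note: 0% = enzyme with DMSO and 100% = wells lacking enzyme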
mABHD4 FP: ABHD4 inhibitors, primary screen, biochemical, fluorescence polarization, mouse | (Lyso)-N-acylphosphatidylethanolamine lipase (Mus musculus), Q8VD66 | purified mABHD4, FP-Rh probe fluorescence polarization | inhibition, % at 8.92 µM | 370,000 tested, 0.54% active;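 active = inhibition exceeding the mean over every tested compound plus 3 SD, cut at about 30% in these data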;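 note: 0% = plate median of compound wells and 100% = S159A mutant with DMSO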
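Test system: mABHD4 protein; Read-out basis: % inhibition; Incubation: 45 min + 60 min at 25 °C; Repeats: single replicate; Technique: fluorescence polarization with parallel and perpendicular emission, 525/598 nm; Compound: 8.92 µM, single dose; Benchmarks: full inhibition S159A mutant plus DMSO, zero as sample-well median.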
PRMT1 inh: PRMT1 methyltransferase inhibitors, primary screen, biochemical, fluorescence polarization | Protein arginine N-methyltransferase 1 (Homo sapiens), Q99873 | recombinant PRMT1, activity-based probe fluorescence polarization | inhibition, % at 2.79 µM | 370,000 tested, 1.3% active | AID 652257, 2013;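 active = inhibition above about 21% made by adding two undisclosed values, limit read from the data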
SIAE inh: human SIAE inhibitors, primary screen, biochemical, fluorescence polarization, FP-Rh probe, 1536-well HTS; 370,000 tested, 0.69% active; inhibition, % at 9.66 µM; Sialate O-acetylesterase (Homo sapiens), Q9HAT2; AID 1053197, 2014; SIAE FP-Rh probe binding;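 active = inhibition above a cutoff: mean of compounds within the control limits plus 3 SD of those, cut at about 17% in these data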;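 note: 0% = plate median of compound wells and 100% = probe without SIAE protein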
Target sequence (Q9HAT2 whole entry, looked up): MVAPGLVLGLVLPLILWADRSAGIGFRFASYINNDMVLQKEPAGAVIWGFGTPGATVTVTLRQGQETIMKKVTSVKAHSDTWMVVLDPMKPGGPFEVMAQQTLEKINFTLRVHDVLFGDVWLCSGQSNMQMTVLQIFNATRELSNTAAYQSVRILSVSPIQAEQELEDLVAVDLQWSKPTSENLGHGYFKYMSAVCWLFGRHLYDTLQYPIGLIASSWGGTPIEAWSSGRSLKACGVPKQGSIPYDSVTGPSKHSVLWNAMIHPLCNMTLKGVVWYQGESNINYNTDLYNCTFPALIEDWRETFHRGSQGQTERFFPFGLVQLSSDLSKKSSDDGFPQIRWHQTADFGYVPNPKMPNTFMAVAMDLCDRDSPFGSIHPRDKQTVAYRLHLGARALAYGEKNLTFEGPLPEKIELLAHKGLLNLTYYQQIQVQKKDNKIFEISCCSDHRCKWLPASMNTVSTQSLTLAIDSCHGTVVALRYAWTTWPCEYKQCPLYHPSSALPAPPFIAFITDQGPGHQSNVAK
Numbers without * were called inactive; / = not tested or not shown.

SMILES	GASC-1 inh	HTRA1 inhibitor	mABHD4 FP	PRMT1 inh	SIAE inh
Oc1c(C(c2ccccn2)N2CCC(Cc3ccccc3)CC2)cc(Cl)c2cccnc12 (stereo not drawn)	9.8	/	13.8	-5.8	11.5
CC(=O)OCCn1c([N+](=O)[O-])cnc1C=[N+]([O-])C1CCCCC1	/	3.3	-4.6	-4.9	2.1
CCOc1cc(/C=C2\C(=O)N(CCc3ccc(OC)c(OC)c3)C(C)=C2C(=O)OC)ccc1O	8.5	-2.2	17.4	26.5*	5.7
CCOC(=O)c1c(S(=O)(=O)N2CCCC2)c(C)n(C)c1C	-4.8	-5.1	-0.6	21.6*	1.8
Cc1c(Cl)sn(-c2ccc(Cl)cc2)c1=O	/	-3.0	3.0	67.5*	-4.2
CCn1ccc(C(=O)NC2=NCCS2)n1	16.6	-1.2	-4.8	24.0*	-0.8
CC(C)(C)c1csc(NNC(=O)c2ccc(Br)cc2)n1	2.6	19.6	-5.2	23.3*	-7.0
COc1cc(NC(=O)c2cc(-c3cc(F)ccc3OC(C)C)n[nH]2)cc(OC)c1OC	/	/	-2.3	0.6	3.0
O=c1c2cc(C(F)(F)F)ccc2sn1-c1ccccc1	/	2.1	7.9	70.7*	3.2
CC(NC(=O)c1ccc(Cl)c(S(=O)(=O)NC2CC2)c1)c1ccco1 (stereo not drawn)	/	-2.9	-3.0	-3.2	2.1
O=C(Nc1cccc2ncccc12)c1ccc(-c2ccc(Br)cc2)o1	-11.3	-19.6	-4.0	24.6*	1.3
COc1ccccc1NC(=S)OCCN1CCCC12CCC(c1ccccc1)CC2 (stereo not drawn)	/	/	-7.9	21.7*	0.5
N#Cc1sc2nc(-c3ccccc3)cc(-c3ccco3)c2c1N	22.7	42.7*	15.2	3.0	7.8
COc1cc(-c2c(C(=O)c3ccccc3)[nH]c(N)c2C(=O)NCCc2c[nH]c3ccccc23)ccc1F	/	/	18.9	-2.1	3.3
COc1cc(C2c3c([nH]c(=O)[nH]c3=O)Nc3ccc4ccccc4c32)cc(OC)c1OC (stereo not drawn)	12.3	6.6	0.8	-2.5	13.1
Cc1nc2[nH]c(=S)[nH]c(=O)c2nc1C	/	1.0	5.2	1.0	2.7
Cn1nc(-c2ccccn2)nc2c(=O)n(C)c(=O)nc1-2	53.9*	28.4	-1.4	4.4	-6.2
CS(=O)(=O)c1sc2nc(-c3cccs3)cc(-c3ccccc3)c2c1N	13.0	-60.5	6.0	64.6*	-51.9
CCC(c1nnnn1Cc1ccco1)N(CCN1CCOCC1)Cc1cc2cc(C)ccc2[nH]c1=O (stereo not drawn)	4.1	-0.3	3.8	21.4*	2.6
COC(=O)CCC(=O)OC1(C)C(=O)C2=CN(CC(C)C)C(c3ccc(OC)cc3)=CC2=C(Br)C1=O (stereo not drawn)	-2.0	/	/	/	/
N/C(=N\OC(=O)c1ccccc1Cl)c1cccc([N+](=O)[O-])c1	-5.4	2.0	0.3	0.5	5.1
O=C(NC1CC2CCC1C2)C1COc2ccccc2O1 (stereo not drawn)	67.6*	4.3	3.2	0.3	4.9
COC(=O)[C@]12C[C@H](CC(=O)N3CCCCC3)C(=O)N(Cc3cccc4ccccc34)C1=C[C@H](C(C)C)O[C@@H]2C1CC1	/	/	3.0	-7.2	3.9
N#C/C(=C\c1cccn1S(=O)(=O)c1cccc([N+](=O)[O-])c1)S(=O)(=O)c1ccc(F)cc1	/	/	2.0	0.5	1.4
CCOC(=O)c1c(S(=O)(=O)N2CCN(C)CC2)c(C)n(C)c1C	-2.4	2.1	-2.7	-3.1	-5.2
SMILES	GASC-1 inh	HTRA1 inhibitor	mABHD4 FP	PRMT1 inh	SIAE inh
Clc1ccc(C[n+]2csc3ccccc32)cc1	-2.5	4.0	6.0	63.0*	-2.3
O=C1CS/C(=C/C(=O)c2ccccc2)N1	-3.1	2.7	1.4	-1.5	-9.2
CCN(CC)c1ccc(-c2nn3c(-c4ccc(C(C)(C)C)cc4)nnc3s2)cc1	/	/	6.0	5.0	-2.6
COC(=O)CCC(=O)OC1(C)C(=O)C2=CN(C3CC3)C(c3ccc(OC)cc3)=CC2=C(Br)C1=O (stereo not drawn)	3.7	35.4	12.4	12.1	13.5
O=C(CCCCn1c(=O)[nH]c2ccsc2c1=O)NCc1cccnc1	2.3	2.6	-3.7	-2.7	20.2*
COc1ccc2c(c1)-c1nc(/N=C/c3ccc(O)cc3)sc1CC2	4.7	-1.2	25.2	36.4*	2.9
COc1ccc(OCC(=O)Sc2ccc(C)cc2)cc1	7.5	3.2	-6.3	33.4*	-2.2
COc1ccc(N2C(=O)CC(N3CCOCC3)C2=O)cc1 (stereo not drawn)	2.1	9.5	-3.1	21.3*	0.4
CN1C(=O)c2cc(NC(=O)c3ccc(F)cc3)ccc2OC[C@H]2O[C@H](CC(=O)NC3CCC3)CC[C@H]21	/	/	-2.9	-0.9	6.7
Cc1ccccc1-c1cccc([C@@H]2C[C@H]3[C@H](CON3C)CN2S(=O)(=O)c2ccccc2C)c1	/	-14.2	-1.9	1.3	-1.2
CC(=O)C1=C(c2cccc([N+](=O)[O-])c2)N(C(C)=O)n2c(C)nnc2S1	28.0	-0.1	-6.8	75.5*	-1.6
Cc1nn(Cc2ccc(C(=O)NC(C)(C)C)o2)c(C)c1Br	-1.6	-3.4	-1.9	23.9*	8.5
O=c1[nH]c2cc3c(cc2cc1CN(Cc1nnnn1CC1CCCO1)C1CCCCC1)OCO3 (stereo not drawn)	-0.1	-4.2	1.8	23.2*	-7.8
O=C(O)COc1ccc2c(c1)O/C(=C\c1ccco1)C2=O	9.1	3.6	19.0	23.9*	-9.4
O=[N+]([O-])c1cccc(C2CC(c3ccccc3)=NN2c2ccccc2)c1 (stereo not drawn)	0.9	6.1	-1.2	4.2	-1.4
Cc1cccc(NS(=O)(=O)c2cccc3nsnc23)c1	55.9*	-4.2	-4.8	4.8	-0.1
CCN(CC(=O)NCC1CCCO1)S(=O)(=O)c1ccc(Cl)cc1 (stereo not drawn)	50.4*	7.0	4.5	-1.8	-1.0
COCC#Cc1ccc(CC[C@H]2O[C@H]3CC[C@H](CO)O[C@H]3C[C@H]2n2cc(C(C)(C)O)nn2)cc1	/	/	-1.8	-3.0	0.2
O=C(Cn1nc(-c2ccccc2)ccc1=O)NCCc1ccc(F)cc1	/	/	0.1	-3.9	3.9
CC(=O)NC(Cc1c[nH]c2ccccc12)C(=O)N/N=C/c1ccccc1 (stereo not drawn)	-15.1	-3.2	6.5	-0.2	0.4
Oc1ccccc1-c1ccn[nH]1	0.0	6.4	0.3	-0.7	-1.6
CC(C)CN1C(=O)NC(NS(=O)(=O)c2ccc(N)cc2)(C(F)(F)F)C1=O (stereo not drawn)	-1.0	2.1	-4.3	24.1*	-3.0
Cc1sc2nc(SCC(=O)Nc3ccc(S(N)(=O)=O)cc3)[nH]c(=O)c2c1C	-17.5	-6.9	-2.8	0.0	-17.5
COc1ccc(-c2sc3ccc(OC)cc3c2-c2ccc(O)cc2)cc1	19.4	5.2	-4.3	-4.2	-7.3
O=C(COC(=O)c1ccco1)NNC(=O)c1ccc(Cl)cc1	81.2*	-0.1	3.8	4.7	2.7

Screens (PubChem BioAssay)
